# Only some compounds are listed: those with a hit (about 4.1% of all), similar ones and a draw of the others.
# KCNQ1 block: inhibitors of human KCNQ1 channel, primary screen, cell-based, thallium flux, high-throughput | AID 2642, 2010 | Potassium voltage-gated channel subfamily KQT member 1 (Homo sapiens), P51787 | CHO-K1 KCNQ1, FluxOR thallium flux fluorescence; active compounds read high | B-score at 10 µM | 310,000 compounds, 1.3% hits;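 active = compounds whose thallium flux B-score, printed positive for inhibition, exceeds three library SD while starting fluorescence stays within three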;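 note: channel opened by potassium depolarization with thallium stimulus after 20 min compound exposure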
# Cl transport mod: KCC2 cotransporter modulators, thallium flux, primary screen, cell-based, HEK293 KCC2, FluoZin-2 fluorescence, MLSMR | Solute carrier family 12 member 5 (Homo sapiens), Q9H2X9 | KCC2 cells, thallium flux FluoZin-2 fluorescence | B-score of Tl+ flux slope (higher = more flux/activation; lower = inhibition) at 10 µM | 190,000 compounds, 2.2% hits | AID 1456, 2008;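 active = thallium flux slope and its plate-corrected score both differing from the plate sample mean at a set confidence after two filtering rounds, in either direction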;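 note: slope of fluorescence scaled to starting intensity during 10 to 20 s after thallium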
# Target sequence (Q9H2X9 whole entry, looked up): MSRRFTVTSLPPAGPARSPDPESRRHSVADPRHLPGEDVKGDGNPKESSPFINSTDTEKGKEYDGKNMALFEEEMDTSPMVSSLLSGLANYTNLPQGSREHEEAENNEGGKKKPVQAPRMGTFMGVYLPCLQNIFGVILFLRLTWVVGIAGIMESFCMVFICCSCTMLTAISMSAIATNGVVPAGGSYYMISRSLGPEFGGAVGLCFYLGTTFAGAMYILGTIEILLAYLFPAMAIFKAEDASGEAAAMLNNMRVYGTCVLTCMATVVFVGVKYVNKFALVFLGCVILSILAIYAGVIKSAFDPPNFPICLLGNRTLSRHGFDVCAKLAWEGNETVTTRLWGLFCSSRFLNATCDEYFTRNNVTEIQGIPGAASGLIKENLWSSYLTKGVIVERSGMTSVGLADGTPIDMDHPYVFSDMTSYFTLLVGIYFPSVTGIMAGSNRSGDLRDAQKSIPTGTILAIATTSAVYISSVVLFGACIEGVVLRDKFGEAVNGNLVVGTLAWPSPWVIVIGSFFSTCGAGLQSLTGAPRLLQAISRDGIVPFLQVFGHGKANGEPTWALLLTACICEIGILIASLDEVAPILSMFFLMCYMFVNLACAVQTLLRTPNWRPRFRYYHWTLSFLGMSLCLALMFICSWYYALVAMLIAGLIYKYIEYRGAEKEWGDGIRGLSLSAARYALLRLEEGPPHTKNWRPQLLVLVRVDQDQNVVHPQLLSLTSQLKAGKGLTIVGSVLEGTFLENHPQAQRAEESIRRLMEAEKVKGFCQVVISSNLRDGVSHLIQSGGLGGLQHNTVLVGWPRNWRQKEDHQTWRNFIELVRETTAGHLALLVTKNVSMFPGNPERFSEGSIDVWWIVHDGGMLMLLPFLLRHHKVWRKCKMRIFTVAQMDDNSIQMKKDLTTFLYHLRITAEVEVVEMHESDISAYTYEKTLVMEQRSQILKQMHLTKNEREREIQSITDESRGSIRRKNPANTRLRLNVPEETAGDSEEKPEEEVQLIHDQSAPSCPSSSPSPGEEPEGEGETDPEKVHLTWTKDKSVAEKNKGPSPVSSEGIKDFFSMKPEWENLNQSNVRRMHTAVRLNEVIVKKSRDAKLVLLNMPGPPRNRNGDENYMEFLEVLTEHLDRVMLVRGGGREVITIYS
# hERG rescue: hERG rescue from dofetilide block, primary screen, cell-based, CHO-hERG, FluxOR thallium flux, dofetilide IC70 | Voltage-gated inwardly rectifying potassium channel KCNH2 (Homo sapiens), Q12809 | dofetilide IC70 present | activation (rescue from dofetilide block), less the hit threshold, % at 10 µM | 310,000 compounds, 0.51% hits | AID 1511, 2009;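 active = activation above the mean of controls blocked by dofetilide plus 5 SD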;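 note: thallium influx through hERG after potassium depolarization seen as dye fluorescence rise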
# KCNK9 inh: KCNK9 potassium channel inhibitors, primary screen, HEK293 cells, thallium flux; Potassium channel subfamily K member 9 (Homo sapiens), Q9NPC2; FluxOR thallium flux fluorescence; active compounds read low; B-score at 10 µM; 310,000 compounds, 1.2% hits;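 active = ratio B-score over 3 SD below the library mean, with starting fluorescence within 5 SD of its mean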;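 note: negative B-score means less thallium flux so channel inhibition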
# KCNQ1 act: potentiators or activators of KCNQ1 channel, primary screen, cell-based, thallium flux, high-throughput; Potassium voltage-gated channel subfamily KQT member 1 (Homo sapiens), P51787; CHO-K1 KCNQ1, thallium flux FluxOR fluorescence; active compounds read high; B-score at 10 µM; 310,000 compounds, 0.35% hits; AID 2648, 2010;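 active = fluorescence ratio B-score, a plate-corrected score, at least three library SD, with initial intensity B-score within 5 SD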
#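 Doses: Single concentration per compound, DMSO matched to controls | Test system: KCNQ1-transfected CHO-K1 cells | Timing: 90 min dye loading and 20 min compound exposure, both at room temperature | Measured by: Kinetic FluxOR thallium fluorescence, 10-s 1-Hz baseline, 110-s post-stimulus read | Medium: Assay buffer with matched DMSO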
# KCNK3 inh: human KCNK3 channel inhibitors, primary screen, CHO cells, FluxOR thallium flux, B-score. FluxOR fluorescence; active compounds read low. B-score at 10 µM. 340,000 compounds, 0.84% hits;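 active = B-score under library mean minus 4 SD, starting fluorescence ratio at most library mean plus 5 SD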;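 note: more negative B-score means stronger inhibition of thallium flux through KCNK3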
# KCC2 sec1: KCC2 modulators in sodium-free buffer, confirmation, cell-based, HEK293 KCC2, thallium flux, secondary assay | 3,700 compounds, 15% hits | shares compounds with Cl transport mod | FluoZin2 fluorescence; active compounds read high | normalised thallium flux (F/F0 slope) at 10 µM | AID 1713, 2009;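 active = thallium flux slope above the same plate's solvent-only control mean plus 3 SD; inconclusive = the two replicate wells disagree; inactive = no significant difference from solvent-only control wells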
# KCC2 bumet counter: thallium flux persisting under bumetanide in KCC2 cells, confirmation, counter-screen for KCC2 modulator project, cell-based, HEK293 KCC2, FluoZin2, secondary assay 3. 3,700 compounds, 49% hits. AID 1714, 2009. shares compounds with Cl transport mod. normalized thallium flux at 10 µM. HEK293-KCC2 + bumetanide/ouabain; active compounds read high;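 active = thallium entry rate above the same plate's blocked-transporter control wells by more than 3 SD; inconclusive = the two repeat wells disagree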;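 note: raw slope of fluorescence over initial fluorescence between 10 and 20 s after thallium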
# KCC2 secondary2: KCC2 modulators without ouabain present, confirmation, cell-based, HEK293 KCC2, thallium flux, FluoZin2, secondary assay 2. 3,700 compounds, 23% hits. thallium flux FluoZin2 fluorescence; actives lie on both sides; F/F0 rise rate, 10–20 s post-thallium. AID 1715, 2009. normalized thallium flux at 10 µM. shares compounds with Cl transport mod;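 active = thallium flux slope more than 3 SD above or below the plate's solvent-only control mean, mostly below; inconclusive = the two repeat wells disagreed; inactive = no significant shift from solvent-only controls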;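 note: raw slope with 0.1% DMSO as baseline and bumetanide as block control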
# HEK counter1: thallium flux modulation in parental HEK cells, confirmation, counter-screen for KCC2 modulator project, cell-based, counterscreen 1; shares compounds with Cl transport mod; HEK293 parental cells, thallium flux FluoZin2, ouabain; baseline-ratio fluorescence slope, 10–20 s after thallium; thallium flux rate (normalised fluorescence) at 10 µM; 3,700 compounds, 46% hits; AID 1716, 2009;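 active = thallium flux rate significantly above the same plate's solvent-only control wells, beyond their mean plus 3 SD; inconclusive = the two replicate wells gave conflicting results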
# KCC2 retest ouab: KCC2 inhibitors and activators, ouabain retest, confirmation, HEK-KCC2 cells; HEK293-KCC2, thallium flux FluoZin2 fluorescence; bidirectional: low = inhibitor, high = activator; raw Tl+ flux slope (below DMSO = inhibition, above = activation) at 10 µM; shares compounds with Cl transport mod; AID 1717, 2009; 3,700 compounds, 48% hits;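 active = thallium flux slope beyond 3 SD from same-plate DMSO control mean in most replicates, usually higher, sometimes lower; inconclusive = repeat tests gave conflicting results; inactive = no significant difference from controls in most replicates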;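 note: slope of initial-normalized fluorescence between seconds 10 and 20 after thallium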
# HEK293 Tl flux2: native HEK Tl+ uptake effects, second counter-screen – HEK cells, counterscreen 2, counter-screen for KCC2 modulator project, confirmation | shares compounds with Cl transport mod | HEK293 parental, thallium flux FluoZin-2 fluorescence slope | thallium flux slope at 10 µM | 3,700 compounds, 33% hits;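 active = thallium flux slope above the same plate's solvent-control mean plus 3 SD in both duplicate wells; inconclusive = duplicate wells that disagreed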;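 note: run without ouabain in cells lacking the KCC2 cotransporter; slope of fluorescence scaled to its starting value between 10 and 20 s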
# KCNQ1 inh valid: KCNQ1 potassium channel inhibitors, confirmation, cell-based, Tl flux, duplicate | shares compounds with KCNQ1 block | KCNQ1 cell line, FluxOR thallium flux fluorescence | inhibition, % at 10 µM | 1,600 compounds, 93% hits | AID 588353, 2011;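 active = primary screen active, with duplicate mean exceeding buffer control mean plus 3 SD of buffer wells, cut at about 28% in these data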;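 note: 0% = buffer control ratio and 100% = XE991 inhibitor control ratio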
# CHO KCNQ1 ctr: thallium flux effects in parental CHO cells, counter-screen for KCNQ1 inhibitor project, cell-based, Tl flux; AID 588366, 2011; 1,600 compounds, 21% hits; fluorescence ratio (Tl flux) at 10 µM; shares compounds with KCNQ1 block; parental CHO-K1, FluxOR thallium flux fluorescence ratio; active compounds read low; zero means no signal rise above baseline;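 active = mean of duplicate thallium-flux fluorescence ratios in parental host cells more than 5 SD below the buffer control mean, cut at about 0.38 in these data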;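 note: ratio is peak minus minimum fluorescence divided by baseline fluorescence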
# KCNQ2 spec: KCNQ2 channel inhibition, selectivity assay for KCNQ1 inhibitor project, cell-based; shares compounds with KCNQ1 block; KCNQ2 cells, FluxOR thallium flux fluorescence; inhibition, % at 10 µM; 1,600 compounds, 71% hits; AID 651746, 2012;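 active = mean percent inhibition of the KCNQ2 thallium signal more than 5 SD above the buffer-only control wells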;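 note: KCNQ2 expressed in CHO cells; 0% = buffer control wells and 100% = XE-991 inhibitor control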
# KCNQ1-KCNE1 inh: KCNQ1/KCNE1 channel inhibition, selectivity assay for KCNQ1 inhibitor project, CHO-K1 cells, thallium flux, FluxOR; 1,600 compounds, 77% hits; inhibition, % at 10 µM; shares compounds with KCNQ1 block; AID 652147, 2013; FluxOR thallium flux fluorescence;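 active = mean percent inhibition of duplicate wells above the buffer-only control mean plus 3 SD of those controls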;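 note: 0% = buffer only wells and 100% = XE-991 inhibitor control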
# * marks the source's active call; other numbers are inactive results; i = inactive; ? = inconclusive; . = not tested or not shown; + = active, no number.
SMILES,KCNQ1 block,Cl transport mod,hERG rescue,KCNK9 inh,KCNQ1 act,KCNK3 inh,KCC2 sec1,KCC2 bumet counter,KCC2 secondary2,HEK counter1,KCC2 retest ouab,HEK293 Tl flux2,KCNQ1 inh valid,CHO KCNQ1 ctr,KCNQ2 spec,KCNQ1-KCNE1 inh
CCn1c(O)c(C=Nc2ccc(N3CCOCC3)cc2)c(=O)n(CC)c1=S,7*,-0.07,-19,i,i,i,.,.,.,.,.,.,.,.,.,.
CCCCCCn1c(=O)c(C(=O)Nc2cnccn2)c(O)c2ccccc21,9*,0.049,-12,i,i,i,.,.,.,.,.,.,44*,0.5,i,i
CC(C)(C)c1nc(N2CCN(C(=O)c3ccco3)CC2)c2nnn(Cc3ccccc3Cl)c2n1,7*,.,-12,i,i,i,.,.,.,.,.,.,116*,0.36*,101%*,136%*
CN1CCN(Cc2nc3ccccc3n2C)CC1,i,6.9*,-12,i,i,i,0.0061,0.0047,?,0.0079,?,0.011,.,.,.,.
O=C1NC(=O)N(Cc2cccs2)C(=O)/C1=C/c1ccc(N2CCOCC2)cc1,i,0.016,-13,i,i,i,.,.,.,.,.,.,.,.,.,.
CN(C)C(=S)SSC(=S)N(C)C,16*,0.58,-41,i,i,i,.,.,.,.,.,.,0,0.55,i,i
c1cc2c(cc1[C@H]1OC[C@H]3[C@@H]1CO[C@H]3c1ccc3c(c1)OCO3)OCO2,.,.,.,.,.,i,.,.,.,.,.,.,.,.,.,.
N#CSCC(=O)N1c2ccccc2CCc2ccccc21,i,2.3,-15,-6.9*,i,i,.,.,.,.,.,.,.,.,.,.
Cc1ccc2c(c1)C1CN(C)CCC1N2C(=O)Nc1cccc(Cl)c1 (centres undefined),7*,0.52,-13,i,i,i,.,.,.,.,.,.,0,0.49,i,i
O=C(NN=Cc1ccc(N(CCCl)CCCl)cc1)C(=O)c1c[nH]c2ccccc12,.,.,.,.,.,i,.,.,.,.,.,.,.,.,.,.
COc1ccc2c3c1OC1[C@H](O)CCC4[C@@H](C2)N(C)CC[C@]314 (some centres undefined),.,.,.,.,.,i,.,.,.,.,.,.,.,.,.,.
Clc1ccc(OCC#CCN2CCCC2)cc1,i,-0.65,-6,i,i,i,.,.,.,.,.,.,.,.,.,.
CCC(=NCCOc1ccc(Cl)cc1)c1c(O)n(C)c(=O)n(C)c1=O,7*,-0.24,-31,i,i,i,.,.,.,.,.,.,122*,0.34*,114%*,144%*
CN(C)C(=O)Oc1ccc(OCc2n(C)c3ccccc3[n+]2C)cc1,i,0.67,-12,i,i,i,.,.,.,.,.,.,.,.,.,.
CCCCCCn1c(=O)c(C(=O)Nc2ncccc2O)c(O)c2ccccc21,7*,.,-6,i,i,i,.,.,.,.,.,.,58*,0.43,62%*,50%*
COC(/C(C)=C/C=C/C(C)=C/c1coc(C)n1)C(C)C1CC(O)C2(C)OC2C=CC(C)C2CC(CC(=O)O2)CC2OC2C(=O)O1 (centres undefined),.,.,.,.,.,i,.,.,.,.,.,.,.,.,.,.
O=c1cc(C(F)(F)F)c2cc3c4c(c2o1)CCCN4CCC3,37*,i,-16,i,i,i,.,.,.,.,.,.,+,0.022*,i,i
CCCCn1c(=O)c(C(=O)NCc2ccccc2OC)c(O)c2ccccc21,7*,.,-10,i,i,i,.,.,.,.,.,.,56*,0.47,76%*,48%*
CN1C(=O)C(=Cc2ccccc2OCc2ccccc2Cl)C(=O)N(C)C1=O,i,-0.32,-8,i,i,i,.,.,.,.,.,.,.,.,.,.
Cc1cccn2c(=O)c3c(nc12)N1CCCCC1C1(C3)C(=O)N(C)C(=O)N(C)C1=O (centres undefined),i,1.8,-6,i,i,i,.,.,.,.,.,.,.,.,.,.

# Compound activity (PubChem)
